# SENP8 block-1 = SENP8 protease inhibition; Q96LD8; purified SENP8, Z-RLRGG-aminoluciferin cleavage, luminescence; inhibition, % at 10 µM; hit rate 1.2% among 330,000; AID 2540; in the data active means inhibition above about 50%
# SENP6 block = blocks the human protease SENP6; Q9GZR1; hit rate 1.8% among 330,000; inhibition, % at 10 µM; Recombinant SENP6 catalytic domain, aminoluciferin luminescence; AID 2599;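 active means inhibition above about 50% at the single tested dose, limit read from the data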;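 further: plate controls were DMSO wells with enzyme for no effect and DMSO wells lacking enzyme for full effect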
# Target sequence (Q9GZR1 628-1112 limits assumed): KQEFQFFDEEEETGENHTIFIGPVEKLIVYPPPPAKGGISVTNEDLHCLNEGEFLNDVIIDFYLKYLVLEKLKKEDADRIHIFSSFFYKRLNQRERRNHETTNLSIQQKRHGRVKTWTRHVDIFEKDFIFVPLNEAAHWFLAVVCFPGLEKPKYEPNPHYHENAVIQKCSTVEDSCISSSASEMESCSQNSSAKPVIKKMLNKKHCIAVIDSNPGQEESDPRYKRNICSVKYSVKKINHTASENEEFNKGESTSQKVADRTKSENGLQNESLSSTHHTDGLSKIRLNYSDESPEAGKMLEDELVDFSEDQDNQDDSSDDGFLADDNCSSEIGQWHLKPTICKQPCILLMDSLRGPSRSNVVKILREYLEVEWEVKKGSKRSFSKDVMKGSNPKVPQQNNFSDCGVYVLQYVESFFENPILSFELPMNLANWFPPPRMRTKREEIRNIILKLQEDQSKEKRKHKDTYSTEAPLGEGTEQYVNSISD
# SENP7 block = inhibitors of human SENP7 protease; Q9BQF6; recombinant SENP7, Z-RLRGG-aminoluciferin luminescence, 40 min; inhibition, % at 5 µM; hit rate 1.5% among 330,000;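 active means inhibition above about 50% at the single test dose, limit read from the data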;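 further: plate controls were DMSO with enzyme for no effect and no enzyme buffer wells for full effect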
# SENP1 inh = blocks the human SENP1 SUMO protease catalytic domain. hit rate 0.21% among 360,000. recombinant SENP1 catalytic domain, CyPet-SUMO1-YPet FRET cleavage. inhibition, % at 10 µM. Q9P0U3;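 active means inhibition at least 30% at 10 µM, raw YFP signal under a set limit, fluorescence ratio 0.5 to 1.5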;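 further: 0% = enzyme with DMSO and 100% = no enzyme wells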
#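 system = hSENP1 catalytic domain, recombinant | reagent = SFCypet-SUMO1-SFYpet substrate at 25 nM | doses = one dose per compound, 10 µM, 0.5% DMSO | incubation = enzyme reaction for 50 min at room temperature, dark | measured by = FRET, CFP and YFP emission | controls = no-enzyme low, enzyme-DMSO high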
# SENP8 block-2 = inhibitors of human SENP8 protease. Q96LD8. recombinant SENP8, Nedd8 substrate fluorescence. inhibition, % at 20 µM. hit rate 0.64% among 360,000; in the data active means inhibition mostly above about 40%, no sharp cut-off; inactive means mostly below about 27%
# SENP8 conf = confirmation of human SENP8 protease inhibitors. shares compounds with SENP7 block. Recombinant SENP8, Z-RLRGG-aminoluciferin luminescence, 60 min. inhibition, % at 12.5 µM. hit rate 40% among 6,200;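 active means mean inhibition across replicates above about 50%, limit read from the data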
# SENP6 confirm = human SENP6 inhibition, confirmed; shares compounds with SENP7 block; recombinant SENP6, Z-RLRGG-aminoluciferin luminescence; inhibition, % at 12.5 µM; hit rate 58% among 6,200
# SENP7 conf = confirmation of human SENP7 protease inhibitors; shares compounds with SENP7 block; recombinant SENP7, Z-RLRGG-aminoluciferin luminescence, 40 min; inhibition, % at 12.5 µM; hit rate 69% among 6,200; AID 488917
# Casp3 select = inhibits human caspase-3 in SENP selectivity test | shares compounds with SENP7 block | purified caspase-3, Z-DEVD-aminoluciferin luminescence, 60 min | inhibition, % at 12.5 µM | hit rate 60% among 6,200;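 active means mean inhibition above about 50%, limit read from the data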;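 further: plate controls were enzyme with DMSO for no effect and wells without caspase-3 for full effect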
# Luc interf = luminescence interference (SENP counter-screen); shares compounds with SENP7 block; Pre-incubated SENP8/Z-RLRGG-aminoluciferin, luciferase luminescence interference; inhibition, % at 12.5 µM; hit rate 39% among 6,200; AID 488919;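 active means mean inhibition above about 50% when retested at one dose, limit read from the data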;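 further: plate controls were DMSO wells with completed reaction for no effect and substrate without enzyme for full effect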
# Starred values were filed as active, the others as inactive; x = not tested or not shown. A selection: hits, their analogues and other compounds. The true share with any hit is near 2.5%.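 How the source made its calls, unless noted: active means mean inhibition above about 50% in the one-dose retest (limit read from the data); inactive means the rest.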
SMILES,SENP8 block-1,SENP6 block,SENP7 block,SENP1 inh,SENP8 block-2,SENP8 conf,SENP6 confirm,SENP7 conf,Casp3 select,Luc interf
CC1CCC/C(=C\Nc2ccc(C(=O)O)c(O)c2)C1=O (centres undefined),28,48,-12,-8,-11,x,x,x,x,x
O=C(Nc1nnc(C(F)(F)F)s1)c1ccc(Br)s1,73*,53*,62*,1,-28,2,53*,77*,43,50
N#Cc1c(/N=C/c2cccs2)sc2c1CCCCC2,92*,76*,97*,-1,28,91*,94*,96*,87*,48
C=CCCC(=O)N1C[C@H]2CON(C)[C@H]2C[C@H]1c1ccc(Br)cc1,x,x,x,0,8,x,x,x,x,x
Cc1cc(C)c2sc(NC(=O)C3=COCCO3)nc2c1,45,67*,62*,-2,-27,44,65*,89*,56*,45
CC1(C)CC(=O)C(N=Nc2cccc([N+](=O)[O-])c2)=C(O)C1,16,25,45,-3,20,x,x,x,x,x
O=C(Nc1scc(-c2ccccc2)c1C(=O)O)c1ccc(F)cc1,92*,91*,71*,-1,-77,93*,94*,102*,96*,92*
Cc1ccc(NC(=O)c2cnn(-c3ccccc3)c2C)cc1,46,66*,67*,0,13,67*,64*,89*,70*,20
C=C(C)Cn1c(N2CCC(Cc3ccccc3)CC2)nc2c1c(=O)[nH]c(=O)n2C,81*,98*,4,1,19,23,21,1,6,0
CC(O)(c1ccncc1)c1nc(-c2cccc(C(F)(F)F)c2)cs1 (centres undefined),x,x,x,-1,11,x,x,x,x,x
O=C1c2ccccc2C(=O)N1/N=C/c1ccc(O)c(O)c1,51*,66*,46,1,12,6,41,82*,70*,64*
Cc1ccc(/C=C/c2nnc(-c3ccccc3)o2)cc1,76*,86*,6,1,-251,15,63*,89*,80*,23
Cc1noc(NS(=O)(=O)c2ccc(N/C=C\C(=O)c3ccc(Br)cc3)cc2)c1C,-12,-13,-11,-54,-57,x,x,x,x,x
O=C(Cc1ccc(Cl)cc1)NCc1ccccc1Cl,4,-1,-2,0,6,x,x,x,x,x
C/C(=N\OC(=O)c1ccc(Br)cc1)c1ccccn1,93*,97*,97*,5,14,43,54*,44,46,12
Cc1ccccc1-c1nc(-c2ccccn2)no1,96*,97*,100*,-1,13,98*,99*,102*,98*,98*
c1ccc(CSc2nnc3ccc(-c4ccco4)nn23)nc1,4,-19,3,2,-22,x,x,x,x,x
CCOC(=O)c1sc(NC(=O)c2ccc3ncsc3c2)nc1C,11,2,59*,-157,-126,-9,-8,-3,12,2
N#C/C(=N\Nc1cccc([N+](=O)[O-])c1)C(=O)c1ccc(Br)cc1,60*,72*,0,-1,7,0,66*,45,4,59*
c1ccc2nc(-c3ccncc3)ccc2c1,8,53*,36,-2,16,30,30,60*,67*,39
Cc1ccc(C2CC(c3ccccc3)=NN2c2ccccc2)o1 (centres undefined),7,43,55*,-62,-386,3,1,6,5,2
O=c1c2c([nH]c3ccc(Br)cc13)CCCC2,3,-6,3,-13,1,x,x,x,x,x
